Data set [1] has as its system Rattus norvegicus. Nature of the data set: Antiinflammatory activity in albino rat assessed as inhibition of carrageenan-induced paw edema at 5 mg/kg, po administered 30 mins before carrageenan challenge measured after 3 hrs. The data set is classed as functional. In short, it runs like this:
(§1)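 Rats dosed orally with compound suspended in 0.5% carboxymethyl cellulose; controls got CMC vehicle. 30 min later, 0.1 mL freshly prepared 1% carrageenan in normal saline injected subplantar into right hind paw. Paw thickness measured at 60, 120 and 180 min after dosing. Result given as % inhibition of edema ± S.E.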
For orientation: The carrageenan paw model is a standard test of acute inflammation.

Data set [2] has as its system Rattus norvegicus. As to the kind of experiment: Antiinflammatory activity in albino rat assessed as inhibition of carrageenan-induced paw edema at 5 mg/kg, po administered 30 mins before carrageenan challenge measured after 1 hr. The data set is classed as functional. In short, it runs like this: as §1
For data set [3], the system named is Rattus norvegicus. As to the kind of experiment: Antiinflammatory activity in albino rat assessed as inhibition of carrageenan-induced paw edema at 5 mg/kg, po administered 30 mins before carrageenan challenge measured after 2 hrs. The data set is classed as functional. Summed up: as §1
The nature of data set [4]: Toxicity in ip dosed albino mouse assessed as mortality after 24 hrs. The conditions noted are these: in vivo. The data set is classed as organism-based. Summed up:
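Adult male albino mice (25-30 g), groups of five, given graded doses intraperitoneally. Mortality per group recorded 24 h after injection. LD50 calculated by a graphical method.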

Data set [5] deals with Rattus norvegicus. Nature of the data set: Gastrointestinal toxicity in albino rat assessed as ulcer index at 50 mg/kg, po after 6 hrs. The data set is classed as organism-based. Also on record: dose 50 mg/kg, route oral. The conditions noted are these: in vivo. Summed up: (§2)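 Oral dosing by stomach tube with suspensions in 0.5% w/v aqueous carboxymethyl cellulose (10, 50, 100 mg/kg); controls got equal volume of vehicle. Rats killed at 6 h, stomachs opened along greater curvature, washed, mucosa examined by stereomicroscope. Ulcer = lesion ≥0.5 mm; five patches = 1 mm. Ulcer index = summed lesion lengths divided by animal number; groups of 6.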

Data set [6] relates to Rattus norvegicus. Nature of the data set: Gastrointestinal toxicity in albino rat assessed as ulcer index at 100 mg/kg, po after 6 hrs. The data set is classed as organism-based. Further details: dose 100 mg/kg, route oral. The conditions noted are these: in vivo. Summed up:
as §2

In data set [7] the test system is Rattus norvegicus. As to the kind of experiment: Gastrointestinal toxicity in albino rat assessed as ulcer index at 10 mg/kg, po after 6 hrs. The conditions noted are these: in vivo. Further details: dose 10 mg/kg, route oral. The data set is classed as organism-based. Summed up:
as §2

Regarding `CCOC(=O)Cc1nc(N)n(C(=O)c2ccccc2)n1`, the inhibition in vivo at 5 mg/kg with Rattus norvegicus [1] was 57.5%; in the data set on Rattus norvegicus [2], 31.6%; in the data set with Rattus norvegicus [3], 38.5%.

`Nc1nc(CC(=O)O)n[nH]1`: the figures for the inhibition in vivo at 5 mg/kg with Rattus norvegicus [1], in the data set with Rattus norvegicus [2] and with Rattus norvegicus [3] were 48.1%, 22.3% and 29.5%, respectively.

As for `CCOC(=O)Cc1nc(N)n(C(=O)c2ccc(Br)cc2)n1`, the inhibition in vivo at 5 mg/kg amounted to 64.1% in the data set on Rattus norvegicus [1], 34.8% with Rattus norvegicus [2] and 43% with Rattus norvegicus [3]. In data set [4], the LD50 at 24 h came out at 120 mg/kg.

With `CCOC(=O)Cc1nc(N)n(C(=O)c2ccc(OC)cc2)n1`, the inhibition in vivo at 5 mg/kg is 60% with Rattus norvegicus [1], 32.8% with Rattus norvegicus [2] and 41.5% in the data set on Rattus norvegicus [3].

For the molecule `CCOC(=O)Cc1nc(N)n(C(=O)c2ccc([N+](=O)[O-])cc2)n1`, the values for the inhibition in vivo at 5 mg/kg with Rattus norvegicus [1], with Rattus norvegicus [2] and in the data set on Rattus norvegicus [3] were 68.2%, 36.1% and 46.3%, respectively. In data set [4], the 50% lethal dose (LD50) at 24 h came to 90 mg/kg.

Take `CCOC(=O)Cc1nc(N)n(C(=O)c2ccc(Cl)cc2)n1`: the inhibition in vivo at 5 mg/kg in the data set on Rattus norvegicus [1] amounted to 62.8%; in the data set with Rattus norvegicus [2], 34.2%; in the data set on Rattus norvegicus [3] it was 42.3%. Also, the UI with Rattus norvegicus [5] stood at 0.5; in the data set on Rattus norvegicus [6] it was 0.75; with Rattus norvegicus [7], 0. For the same molecule, in data set [4], the 50% lethal dose (LD50) at 24 h was found to be 130 mg/kg.

On to `CCOC(=O)Cc1n[nH]c(NC(=O)c2ccc([N+](=O)[O-])cc2)n1`, for which the figures for the inhibition in vivo at 5 mg/kg with Rattus norvegicus [1], in the data set on Rattus norvegicus [2] and with Rattus norvegicus [3] were 59.8%, 32.6% and 42.1%, respectively.

In the case of `CCOC(=O)Cc1n[nH]c(NC(=O)c2ccc(OC)cc2)n1`, the results for the inhibition in vivo at 5 mg/kg in the data set with Rattus norvegicus [1], in the data set on Rattus norvegicus [2] and in the data set with Rattus norvegicus [3] were 56%, 30.2% and 38.2%, respectively.

For `CCOC(=O)Cc1n[nH]c(N)n1`, the figures for the inhibition in vivo at 5 mg/kg with Rattus norvegicus [1], in the data set with Rattus norvegicus [2] and in the data set with Rattus norvegicus [3] were 51.8%, 25% and 33.6%, respectively.

For `CCOC(=O)Cc1n[nH]c(NC(=O)c2ccc(Br)cc2)n1`, the inhibition in vivo at 5 mg/kg worked out at 58.8% in the data set on Rattus norvegicus [1], 31.3% in the data set on Rattus norvegicus [2] and 40.4% in the data set with Rattus norvegicus [3].

Turning to `CCOC(=O)Cc1n[nH]c(NC(=O)c2ccccc2)n1`, the inhibition in vivo at 5 mg/kg with Rattus norvegicus [1] was 55.3%; with Rattus norvegicus [2] it was 26.8%; with Rattus norvegicus [3], 36.2%.

Regarding `CCOC(=O)Cc1n[nH]c(NC(=O)c2ccc(Cl)cc2)n1`, the inhibition in vivo at 5 mg/kg with Rattus norvegicus [1] turned out to be 58.5%; in the data set on Rattus norvegicus [2] it was 31.1%; with Rattus norvegicus [3], 39.1%. The UI in the data set with Rattus norvegicus [5] stood at 0; in the data set on Rattus norvegicus [6], 0.75; in the data set with Rattus norvegicus [7], 0.

Consider `COc1ccc2c(c1)c(CC(=O)O)c(C)n2C(=O)c1ccc(Cl)cc1` [INDOMETHACIN], for which the inhibition in vivo at 5 mg/kg in the data set on Rattus norvegicus [1] came to 60.8%; in the data set with Rattus norvegicus [2], 31.5%; with Rattus norvegicus [3], 40.1%. For the same molecule, the UI in the data set with Rattus norvegicus [5] is given as 1.9; in the data set with Rattus norvegicus [6], 2.1; in the data set on Rattus norvegicus [7] it was 2.5. In addition, the 50% lethal dose (LD50) at 24 h in data set [4] is 50 mg/kg.

As a reminder, the inhibition in vivo is how much of the control response was suppressed. What is called LD50 is the dose expected to kill half of the subjects tested.

The values above are taken from ChEMBL document CHEMBL1152856, “Design, synthesis and molecular modeling study of acylated 1,2,4-triazole-3-acetates with potential anti-inflammatory activity” (Eur J Med Chem, 2009).
